A short description of data set [1]: Inhibition of PDE (unknown origin). More on the design: species or system Homo sapiens.
Data set [2] is described as follows: Inhibition of chloride channel (unknown origin). More on the design: species or system Homo sapiens.
For data set [3], the target named is G protein-coupled receptor GPR35 (Rattus norvegicus) (UniProt Q33BM1). Description: Agonist activity at rat GPR35 expressed in CHO cells assessed as induction of beta-arrestin recruitment at 10 uM after 90 mins by beta-galactosidase reporter gene assay relative to zaprinast. It is filed as cell-based. The essentials:
(§1)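 Rat GPR35 expressed by transfecting a parental CHO β-arrestin-EA line; cells seeded at 20000/well the day before. Compounds (final DMSO ≤1%) were incubated 90 min, followed by detection reagent and a luminescence read after 60 min.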
In general terms: Arrestin recruitment assays detect the binding of arrestin to an activated receptor.

For data set [4], the target named is G protein-coupled receptor GPR35 (Rattus norvegicus, UniProt Q33BM1). Nature of the data set: Agonist activity at rat GPR35 expressed in CHO cells assessed as induction of beta-arrestin recruitment after 90 mins by beta-galactosidase reporter gene assay. It is filed as cell-based. The essentials:
as §1

The target in data set [5] is G-protein coupled receptor 35 (Mus musculus) (UniProt Q9ES90). Description: Agonist activity at mouse GPR35 expressed in CHO cells assessed as induction of beta-arrestin recruitment at 10 uM after 90 mins by beta-galactosidase reporter gene assay relative to zaprinast. The data set is classed as cell-based. The gist of the method: (§2)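 Mouse GPR35 introduced by transfection into a CHO β-arrestin-EA line; 20000 cells/well plated the day prior. After 90 min of compound exposure (final DMSO ≤1%), detection reagent was added and luminescence read after 60 min.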

Data set [6] concerns the target G-protein coupled receptor 35 (Mus musculus, UniProt Q9ES90). Nature of the data set: Agonist activity at mouse GPR35 expressed in CHO cells assessed as induction of beta-arrestin recruitment after 90 mins by beta-galactosidase reporter gene assay. The data set is classed as cell-based. The gist of the method: as §2
Data set [7] deals with T1, G-protein coupled receptor 35 (Homo sapiens, UniProt Q9HC97). Nature of the data set: Agonist activity at human GPR35 expressed in CHO cells assessed as induction of beta-arrestin recruitment at 10 uM after 90 mins by beta-galactosidase reporter gene assay relative to zaprinast. It is filed as cell-based. The essentials:
(§3)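 PathHunter enzyme-fragment complementation in CHO cells stably expressing β-arrestin-EA and tagged human GPR35, seeded at 20000 cells/well the day before. DMSO dilutions were further diluted 1:10 (final DMSO ≤1%). Cells were incubated 90 min, then detection reagent was added and luminescence read after 60 min.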

Data set [8] concerns the target T1, G-protein coupled receptor 35. Nature of the data set: Agonist activity at human GPR35 expressed in CHO cells assessed as induction of beta-arrestin recruitment after 90 mins by beta-galactosidase reporter gene assay. The data set is classed as cell-based. The essentials:
as §3

The species entered for another data set is Homo sapiens. Nature of the data set: Selectivity ratio of IC50 for human GPR55 to EC50 for human GPR35.
In data set [9] the target is T2, G-protein coupled receptor 55 (Homo sapiens, UniProt Q9Y2T6). Description: Antagonist activity at human GPR55 expressed in CHO cells assessed as inhibition of lysophosphotidylinositol-induced beta-arrestin recruitment preincubated for 30 mins followed by lysophosphotidylinositol induction by beta-galactosidase reporter gene assay. It is filed as functional, cell-based. The essentials: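 Human GPR55 PathHunter CHO cells were preincubated 30 min with compound, then stimulated with LPI (final 1 µM). After 90 min, detection reagent was added and luminescence read 60 min later. Screening was at 10 µM; full concentration-inhibition curves were run for selected compounds to give IC50.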

In data set [10] the target is T2, G-protein coupled receptor 55. Nature of the data set: Agonist activity at human GPR55 expressed in CHO cells assessed as induction of beta-arrestin recruitment at 10 uM after 90 mins by beta-galactosidase reporter gene assay relative to lysophosphotidylinositol. It is filed as functional, cell-based. The essentials: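 Human GPR55 PathHunter CHO cells, 20000 cells/well seeded the day before, received test compound at 10 µM (final DMSO ≤1%) for 90 min. Detection reagent was then added and luminescence read after 60 min. Signal was normalized to that of 1 µM LPI.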

In data set [11] the target is T1, G-protein coupled receptor 35. Description: Agonist activity at human GPR35b expressed in CHO cells assessed as induction of beta-arrestin recruitment at 10 uM after 90 mins by beta-galactosidase reporter gene assay relative to zaprinast. The data set is classed as cell-based. The essentials:
(§4)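 CHO β-arrestin-EA parental line transfected with human GPR35b, seeded at 20000 cells/well the day before. Compounds in DMSO were diluted 1:10 in medium or PBS (final DMSO ≤1%). After 90 min of incubation, detection reagent was added and luminescence measured 60 min later. Screening was at 10 µM.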

For data set [12] the target is unchanged. Description: Agonist activity at human GPR35b expressed in CHO cells assessed as induction of beta-arrestin recruitment after 90 mins by beta-galactosidase reporter gene assay. The data set is classed as cell-based. The essentials: as §4
For data set [13], the target named is G-protein coupled receptor 35 (Mus musculus) (UniProt Q9ES90). Nature of the data set: Agonist activity at mouse GPR35 expressed in CHO cells assessed as induction of beta-arrestin recruitment at 10 uM after 90 mins by beta-galactosidase reporter gene assay. The data set is classed as cell-based. The essentials: as §2
Data set [14] in a line: Stability of the compound in aceronitrile/water at pH 8 at 1.2 mM after 2 to 4 days by LC-MS analysis in presence of ammonia and ammonium acetate. It is filed as physicochemical. As to conditions: buffer, pH 8, 1200 µM. The essentials:
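Solution of compound at 1.20 mM in 1:1 acetonitrile/water at pH 8.0, containing ammonia ([…]) and ammonium acetate (2 mM); sample then analysed by LC-MS.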

Data set [15] can be described thus: Stability of the compound in aceronitrile/water at pH 5.5 at 1.2 mM after 4 hrs by LC-MS analysis. The data set is classed as physicochemical. As to conditions: buffer, pH 5.5, 4 h, 1200 µM. The gist of the method:
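Compound dissolved at 1.20 mM in 1:1 acetonitrile/water at pH 5.5 with no added acid, base or salt; sample then analysed by LC-MS.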

The nature of data set [16]: Stability of the compound in aceronitrile/water at pH 3.5 at 1.2 mM after 90 mins by LC-MS analysis in presence of acetic acid and ammonium acetate. As to conditions: buffer, pH 3.5, 1.5 h, 1200 µM. It is filed as physicochemical. The essentials:
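Compound prepared at 1.20 mM in 1:1 acetonitrile/water adjusted to pH 3.5, containing acetic acid (300 mM) and ammonium acetate (2 mM); sample then analysed by LC-MS.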

Data set [17] addresses T3, Aryl hydrocarbon receptor (Homo sapiens, UniProt P35869).
T3 sequence (P35869 whole entry): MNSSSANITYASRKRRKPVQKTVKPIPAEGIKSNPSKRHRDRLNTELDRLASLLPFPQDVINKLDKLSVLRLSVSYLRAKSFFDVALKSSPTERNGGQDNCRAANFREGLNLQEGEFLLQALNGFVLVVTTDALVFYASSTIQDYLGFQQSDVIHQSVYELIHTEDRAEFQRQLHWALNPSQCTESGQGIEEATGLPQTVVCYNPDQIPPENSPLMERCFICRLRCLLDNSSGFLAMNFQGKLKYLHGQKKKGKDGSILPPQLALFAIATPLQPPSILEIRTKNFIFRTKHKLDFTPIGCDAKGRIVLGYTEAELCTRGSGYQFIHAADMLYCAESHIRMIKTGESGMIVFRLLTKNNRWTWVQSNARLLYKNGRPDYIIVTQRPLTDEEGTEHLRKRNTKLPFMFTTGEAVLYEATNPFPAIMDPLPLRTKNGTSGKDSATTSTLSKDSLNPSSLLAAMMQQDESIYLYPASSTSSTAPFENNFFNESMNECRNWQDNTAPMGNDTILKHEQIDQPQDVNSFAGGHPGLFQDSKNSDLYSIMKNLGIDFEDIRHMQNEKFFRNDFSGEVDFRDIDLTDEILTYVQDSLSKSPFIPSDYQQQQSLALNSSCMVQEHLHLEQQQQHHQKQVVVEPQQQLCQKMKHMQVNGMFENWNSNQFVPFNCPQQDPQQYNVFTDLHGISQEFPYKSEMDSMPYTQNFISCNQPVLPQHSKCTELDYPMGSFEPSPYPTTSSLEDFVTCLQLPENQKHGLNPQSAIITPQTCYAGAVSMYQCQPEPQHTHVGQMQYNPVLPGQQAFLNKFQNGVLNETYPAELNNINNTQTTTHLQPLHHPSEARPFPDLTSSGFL
Nature of the data set: Activation of AHR (unknown origin).

In data set [18] the target is Neuronal acetylcholine receptor subunit alpha-7 (Homo sapiens, UniProt P36544). Description: Inhibition of alpha7 nAChR (unknown origin).
In data set [19] the target is Glutamate [NMDA] receptor. Nature of the data set: Inhibition of NMDA receptor (unknown origin). More on the design: species or system Homo sapiens.
Data set [20] has as its target GABA-A receptor; agonist GABA site. Description: Inhibition of GABAA receptor (unknown origin). It is filed as protein-complex assay, Homo sapiens.
A short description of data set [21]: Inhibition of AMPA receptor (unknown origin). On the set-up: species or system Homo sapiens.

Bounds are passed on as bounds.

T1 sequence (Q9HC97 whole entry, the tested form may be a part): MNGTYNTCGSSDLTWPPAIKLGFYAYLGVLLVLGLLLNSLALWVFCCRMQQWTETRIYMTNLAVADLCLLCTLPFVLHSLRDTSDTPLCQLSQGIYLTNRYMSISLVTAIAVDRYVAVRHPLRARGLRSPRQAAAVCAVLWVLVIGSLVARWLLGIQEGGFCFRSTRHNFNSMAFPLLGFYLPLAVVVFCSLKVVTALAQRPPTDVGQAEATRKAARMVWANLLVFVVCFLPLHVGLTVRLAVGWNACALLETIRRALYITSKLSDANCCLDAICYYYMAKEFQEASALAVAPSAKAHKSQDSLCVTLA
Sequence of G protein-coupled receptor GPR35 (Q33BM1 whole entry): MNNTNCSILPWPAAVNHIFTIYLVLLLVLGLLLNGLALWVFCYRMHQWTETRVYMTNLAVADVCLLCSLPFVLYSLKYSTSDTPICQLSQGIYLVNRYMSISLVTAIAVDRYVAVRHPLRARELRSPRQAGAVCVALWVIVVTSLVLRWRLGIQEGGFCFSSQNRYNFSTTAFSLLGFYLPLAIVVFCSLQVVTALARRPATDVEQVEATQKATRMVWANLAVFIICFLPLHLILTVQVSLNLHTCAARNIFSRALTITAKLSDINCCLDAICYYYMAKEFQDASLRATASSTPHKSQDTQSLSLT
Sequence of G-protein coupled receptor 35 (Mus musculus) (Q9ES90 whole entry): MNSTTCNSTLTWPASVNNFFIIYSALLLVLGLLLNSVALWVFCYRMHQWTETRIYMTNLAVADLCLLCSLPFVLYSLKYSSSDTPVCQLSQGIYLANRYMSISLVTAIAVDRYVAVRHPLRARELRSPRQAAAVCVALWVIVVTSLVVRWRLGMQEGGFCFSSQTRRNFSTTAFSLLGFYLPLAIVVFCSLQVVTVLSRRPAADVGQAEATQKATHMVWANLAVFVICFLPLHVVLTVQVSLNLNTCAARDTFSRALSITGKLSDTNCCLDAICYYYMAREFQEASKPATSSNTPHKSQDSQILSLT
T2 sequence (Q9Y2T6 whole entry): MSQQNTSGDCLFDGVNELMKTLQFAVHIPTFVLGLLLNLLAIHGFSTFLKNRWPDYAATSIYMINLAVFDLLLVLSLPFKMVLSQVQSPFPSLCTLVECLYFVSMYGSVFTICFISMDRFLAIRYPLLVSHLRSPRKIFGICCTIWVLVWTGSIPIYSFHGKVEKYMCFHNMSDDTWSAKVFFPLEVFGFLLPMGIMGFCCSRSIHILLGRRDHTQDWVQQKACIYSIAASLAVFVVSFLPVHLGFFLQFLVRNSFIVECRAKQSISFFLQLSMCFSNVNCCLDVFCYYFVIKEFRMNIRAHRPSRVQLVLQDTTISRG
Sequence of G protein-coupled receptor GPR35 (Rattus norvegicus) (Q33BM1 as listed by the source): as the sequence (Q33BM1 whole entry) above
Sequence of G-protein coupled receptor 35 (Mus musculus, UniProt Q9ES90) (Q9ES90 whole entry): as the sequence (Q9ES90 whole entry) above
Sequence of Neuronal acetylcholine receptor subunit alpha-7 (P36544 whole entry): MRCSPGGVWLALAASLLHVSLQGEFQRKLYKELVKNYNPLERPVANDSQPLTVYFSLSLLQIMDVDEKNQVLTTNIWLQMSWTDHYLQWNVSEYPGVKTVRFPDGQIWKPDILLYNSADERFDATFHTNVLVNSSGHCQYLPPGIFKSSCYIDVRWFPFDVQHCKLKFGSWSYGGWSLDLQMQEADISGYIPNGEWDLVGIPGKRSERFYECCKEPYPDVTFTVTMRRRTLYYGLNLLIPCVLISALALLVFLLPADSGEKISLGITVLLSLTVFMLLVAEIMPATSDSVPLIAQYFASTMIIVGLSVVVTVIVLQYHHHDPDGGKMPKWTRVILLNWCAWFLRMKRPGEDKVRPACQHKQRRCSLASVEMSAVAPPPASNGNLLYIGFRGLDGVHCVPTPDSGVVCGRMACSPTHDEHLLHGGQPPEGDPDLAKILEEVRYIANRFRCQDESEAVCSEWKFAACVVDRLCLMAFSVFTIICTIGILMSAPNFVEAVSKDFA

What is called Ki is the dissociation constant of the complex between target and ligand, obtained from inhibition or displacement. A higher Ki goes with a looser hold on the target. For orientation: IC50 means the concentration at which inhibition is half-maximal. In general, Emax refers to the greatest response seen or fitted, relative to the assay's reference. A word on the EC50: it is the concentration at which the effect is half-maximal. In [1], `O=C(O)c1cc(=O)c2c(OCC(O)COc3cccc4oc(C(=O)O)cc(=O)c34)cccc2o1` [CROMOLYN SODIUM] had a Ki of 0.0008 µM. Half-maximal inhibition in data set [2] (IC50) was put at 5 µM. Moreover, the values for the Emax in data set [3], in data set [5] and in data set [7] were 104%, 102% and 119%, respectively. For the same compound, the EC50 in data set [4] stood at 0.986 µM; in data set [6], 4.84 µM; in data set [8] it was 1.26 µM.

For the compound `COc1ccc(C(=O)Nc2cc(Br)cc3c(=O)cc(C(=O)O)oc23)cc1`, in the data set listed under Homo sapiens, the Ratio IC50/EC50 is over 1700. In addition, the 50% inhibitory concentration (IC50) in data set [9] came out at 21.7 µM. For the same compound, the Activity was 0% in data set [10] and 36% in data set [13]. Also, the results for the Emax in [11], in data set [3] and in data set [7] were 136%, 88% and 121%, respectively. In addition, the values for the EC50 in data set [12], in data set [4] and in data set [8] were 0.0221 µM, 1.4 µM and 0.0121 µM, respectively. The Stability entry in data set [14], in data set [15] and in data set [16] was “Stable” each time.

Take `O=C(O)c1cc(=O)c2ccccc2[nH]1` [TRANSTORINE]: the EC50 came out at 0.3 µM in data set [17], 66 µM in data set [4] and 217 µM in data set [8]. In addition, the concentration for half-maximal inhibition (IC50) in [18] turned out to be 7 µM; in data set [19] it was 15 µM; in data set [20], 2900 µM; in data set [21], 10 µM.

(Values after ChEMBL document CHEMBL2390920, “8-Benzamidochromen-4-one-2-carboxylic acids: potent and selective agonists for the orphan G protein-coupled receptor GPR35” (J Med Chem, 2013).)
